Measured values: ChEMBL document CHEMBL1944524, “Synthesis and structure-activity relationship of 5-pyridazin-3-one phenoxypiperidines as potent, selective histamine H(3) receptor inverse agonists” (Bioorg Med Chem Lett, 2012)
Activity calls are given as the source filed them. The calls are words filed in the database; no cut-off is given here.

Assays:
[1] = Oral bioavailability in rat at 10 mg/kg; type: ADME, organism-based; conditions: in vivo
Method in brief: (§1)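 Rat PK study, dosed 1 mg/kg iv plus 10 or 5 mg/kg po. iv vehicle 3% DMSO, 30% solutol, 67% phosphate buffered saline; oral vehicle 50% Tween 80, 40% propylene carbonate, 10% propylene glycol.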

[2] = test system: Salmonella typhimurium; experiment: Genotoxicity against Salmonella Typhimurium TA102 by Ames test in the presence of rat liver S9 fraction; type: toxicity, organism-based; conditions: salmonella enterica subsp. enterica serovar typhimurium
[3] = AUC in rat at 10 mg/kg, po; type: ADME, organism-based; set-up: dose 10 mg/kg, route oral; conditions: plasma; method in brief: as §1
[4] = Cmax in rat at 10 mg/kg, po; type: ADME, organism-based; set-up: dose 10 mg/kg, route oral; conditions: in vivo; method in brief: as §1
[5] = test system: Salmonella typhimurium; experiment: Genotoxicity against Salmonella Typhimurium TA98 by Ames test in the absence of rat liver S9 fraction; type: toxicity, organism-based; conditions: salmonella enterica subsp. enterica serovar typhimurium
[6] = test system: Rattus norvegicus; experiment: Wake promoting activity in Sprague-Dawley rat EEG/EMG sleep-wake model assessed as increase in wake time at 10 mg/kg, ip after 4 hrs; type: functional; conditions: route intraperitoneal
Method in brief: (§2)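 Male Sprague Dawley rats surgically implanted for chronic EEG/EMG recording; ip dosing during normal quiet period; cumulative wake time over 4 h post dose vs vehicle; n = 6-7/group, mean + SEM, Dunnett's test vs vehicle.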

[7] = molecular target: Histamine H2 receptor (Homo sapiens) (UniProt P25021); experiment: Inhibition of human histamine H2 receptor at 10 uM
Method in brief: (§3)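 Selectivity screen against human H1, H2 and H4 receptors; percent inhibition at 10 µM.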

[8] = test system: Salmonella typhimurium; experiment: Genotoxicity against Salmonella Typhimurium TA1537 by Ames test in the absence of rat liver S9 fraction; type: toxicity, organism-based; conditions: salmonella enterica subsp. enterica serovar typhimurium
[9] = Half life in dog liver microsomes; type: ADME, Canis lupus familiaris, Microsome
Method in brief: (§4)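 Stability in liver microsomes from rat, dog or human; half-life (min) determined.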

[10] = Plasma protein binding in human; type: ADME, cell-free; conditions: read-out: PPB (converted)
Method in brief: (§5)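 In vitro binding to plasma proteins of rat, dog and human; percent bound.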

[11] = Half life in human liver microsomes; type: ADME, Microsome; method in brief: as §4
[12] = Genotoxicity against mouse lymphocytes by micronuclei test in the absence of rat liver S9 fraction; type: toxicity, cell-based; conditions: lymphocyte
[13] = molecular target: T1, Histamine H3 receptor (Homo sapiens, UniProt Q9Y5N1); experiment: Displacement of [3H]N-alpha-methylhistamine from human histamine H3 receptor expressed in CHO cells; type: cell-based
[14] = test system: Salmonella typhimurium; experiment: Genotoxicity against Salmonella Typhimurium TA102 by Ames test in the absence of rat liver S9 fraction; type: toxicity, organism-based; conditions: salmonella enterica subsp. enterica serovar typhimurium
[15] = molecular target: Histamine H4 receptor (Homo sapiens) (UniProt Q9H3N8); experiment: Inhibition of human histamine H4 receptor at 10 uM; method in brief: as §3
[16] = Aqueous solubility of the compound at pH 7.4; type: physicochemical; conditions: buffer
Method in brief: (§6)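 Water solubility measured at pH 2 and at pH 7.4, in […].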

[17] = Tmax in rat at 10 mg/kg, po; type: ADME, organism-based; set-up: dose 10 mg/kg, route oral; conditions: in vivo; method in brief: as §1
[18] = Plasma protein binding in rat; type: ADME, cell-free; conditions: read-out: PPB (converted); method in brief: as §5
[19] = molecular target: Histamine H3 receptor (Rattus norvegicus, UniProt Q9QYN8); experiment: Displacement of [3H]N-alpha-methylhistamine from rat histamine H3 receptor expressed in CHO cells; type: cell-based
[20] = test system: Salmonella typhimurium; experiment: Genotoxicity against Salmonella Typhimurium TA98 by Ames test in the presence of rat liver S9 fraction; type: toxicity, organism-based; conditions: salmonella enterica subsp. enterica serovar typhimurium
[21] = test system: Rattus norvegicus; experiment: Toxicity in Sprague-Dawley rat assessed as hypersomnolence at 1 to 30 mg/kg, ip after 4 hrs; type: organism-based; set-up: dose 1-30 mg/kg, route intraperitoneal; conditions: in vivo
[22] = Plasma protein binding in dog; type: ADME, cell-free, Canis lupus familiaris; conditions: read-out: PPB (converted); method in brief: as §5
[23] = test system: Rattus norvegicus; experiment: Inhibition of RAMH-induced water drinking in ip dosed rat dipsogenia model; type: functional
Method in brief: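 Rat dipsogenia model: water drinking induced by H3 agonist R-alpha-methylhistamine; test article given ip beforehand; inhibition of drinking measured and ED50 (mg/kg) derived.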

[24] = Aqueous solubility of the compound at pH 2; type: physicochemical; conditions: buffer; method in brief: as §6
[25] = test system: Rattus norvegicus; experiment: Wake promoting activity in Sprague-Dawley rat EEG/EMG sleep-wake model assessed as slow-wave sleep onset time at 1 mg/kg, ip after 4 hrs (reference value: 34.9 +/- 5.1 mins); type: functional; conditions: route intraperitoneal
Method in brief: (§7)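 Male Sprague Dawley rats surgically implanted for chronic EEG and EMG recording; test agent given ip, vehicle group as control; n = 6-7/group. […] Mean + SEM; Dunnett's test versus vehicle.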

[26] = Ratio of drug level in brain to plasma in rat at 10 mg/kg, ip after 6 hrs; type: ADME, organism-based; set-up: dose 10 mg/kg, route intraperitoneal; conditions: read-out: BPR
Method in brief: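 Brain and plasma levels measured in rat 6 h after a 10 mg/kg ip dose; value is brain/plasma ratio.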

[27] = test system: Rattus norvegicus; experiment: Wake promoting activity in Sprague-Dawley rat EEG/EMG sleep-wake model assessed as maximum cumulative wake time at 30 mg/kg, ip up to 17 hrs; type: functional, organism-based; set-up: dose 30 mg/kg
[28] = Genotoxicity against mouse lymphocytes by micronuclei test in the presence of rat liver S9 fraction; type: toxicity, Lymphocyte
[29] = test system: Salmonella typhimurium; experiment: Genotoxicity against Salmonella Typhimurium TA100 by Ames test in the presence of rat liver S9 fraction; type: toxicity, organism-based; conditions: salmonella enterica subsp. enterica serovar typhimurium
[30] = molecular target: Voltage-gated inwardly rectifying potassium channel KCNH2 (Homo sapiens, UniProt Q12809); experiment: Inhibition of human ERG by patch clamp assay
[31] = test system: Rattus norvegicus; experiment: Wake promoting activity in Sprague-Dawley rat EEG/EMG sleep-wake model assessed as slow-wave sleep onset time at 3 mg/kg, ip after 4 hrs (reference value: 34.9 +/- 5.1 mins); type: functional; conditions: route intraperitoneal; method in brief: as §7
[32] = molecular target: Histamine H1 receptor (Homo sapiens) (UniProt P35367); experiment: Inhibition of human histamine H1 receptor at 10 uM; method in brief: as §3
[33] = Inhibition of alpha-adrenergic receptor at 10 uM
Method in brief: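 Broad panel of 101 GPCRs, ion channels and enzymes; percent inhibition at 10 µM.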

[34] = Clearance in rat at 1 mg/kg, iv; type: ADME, organism-based; set-up: dose 1 mg/kg, route intravenous; conditions: in vivo; method in brief: as §1
[35] = test system: Salmonella typhimurium; experiment: Genotoxicity against Salmonella Typhimurium TA1537 by Ames test in the presence of rat liver S9 fraction; type: toxicity, organism-based; conditions: salmonella enterica subsp. enterica serovar typhimurium
[36] = test system: Rattus norvegicus; experiment: Wake promoting activity in Sprague-Dawley rat EEG/EMG sleep-wake model assessed as increase in wake time at 30 mg/kg, ip after 4 hrs relative to control; type: functional; conditions: route intraperitoneal; method in brief: as §7
[37] = test system: Salmonella typhimurium; experiment: Genotoxicity against Salmonella Typhimurium TA1535 by Ames test in the absence of rat liver S9 fraction; type: toxicity, organism-based; conditions: salmonella enterica subsp. enterica serovar typhimurium
[38] = molecular target: T1, Histamine H3 receptor; experiment: Inverse agonist activity at human histamine H3 histamine receptor by [35S]GTPgammaS binding assay; type: functional
Method in brief: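 Functional assay measuring [35S]GTPγS binding at the human H3 receptor. Inverse agonist potency is reported as an EC50.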

[39] = test system: Rattus norvegicus; experiment: Wake promoting activity in Sprague-Dawley rat EEG/EMG sleep-wake model assessed as increase in wake time at 30 mg/kg, ip after 4 hrs; type: functional; conditions: route intraperitoneal; method in brief: as §2
[40] = test system: Salmonella typhimurium; experiment: Genotoxicity against Salmonella Typhimurium TA100 by Ames test in the absence of rat liver S9 fraction; type: toxicity, organism-based; conditions: salmonella enterica subsp. enterica serovar typhimurium
[41] = test system: Rattus norvegicus; experiment: Wake promoting activity in Sprague-Dawley rat EEG/EMG sleep-wake model assessed as maximum cumulative wake time at 30 mg/kg, ip at 6 hrs; type: functional; conditions: route intraperitoneal
[42] = test system: Salmonella typhimurium; experiment: Genotoxicity against Salmonella Typhimurium TA1535 by Ames test in the presence of rat liver S9 fraction; type: toxicity, organism-based; conditions: salmonella enterica subsp. enterica serovar typhimurium
[43] = Half life in rat liver microsomes; type: ADME, Microsome; method in brief: as §4
[44] = Inhibition of cytochrome P450; type: ADME
Method in brief: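 CYP inhibition assessed against 5 CYP isoforms; IC50 determined.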

[45] = Half life in rat at 1 mg/kg, iv; type: ADME, organism-based; set-up: dose 1 mg/kg, route intravenous; conditions: in vivo; method in brief: as §1
[46] = Volume of distribution in rat at 1 mg/kg, iv; type: ADME, organism-based; set-up: dose 1 mg/kg, route intravenous; conditions: in vivo; method in brief: as §1
[47] = Apparent permeability of the compound across human Caco2 cells; type: ADME, cell-based; conditions: Caco-2
Method in brief: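 Caco-2 monolayer permeability; apparent permeability (Papp, cm/s) reported.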

T1 sequence (Q9Y5N1 whole entry): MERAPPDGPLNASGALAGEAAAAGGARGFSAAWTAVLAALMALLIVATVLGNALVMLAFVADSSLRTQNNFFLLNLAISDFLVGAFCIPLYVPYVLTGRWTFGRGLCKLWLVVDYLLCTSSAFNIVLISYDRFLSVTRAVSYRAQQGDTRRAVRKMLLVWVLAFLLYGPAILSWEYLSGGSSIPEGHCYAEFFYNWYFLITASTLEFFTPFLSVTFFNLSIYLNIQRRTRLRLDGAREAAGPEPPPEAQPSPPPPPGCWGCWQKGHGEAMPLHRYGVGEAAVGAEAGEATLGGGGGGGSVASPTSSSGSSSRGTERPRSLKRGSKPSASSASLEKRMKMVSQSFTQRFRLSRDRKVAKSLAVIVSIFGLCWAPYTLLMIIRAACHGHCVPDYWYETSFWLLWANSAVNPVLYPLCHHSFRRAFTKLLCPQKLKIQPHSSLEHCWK
Chain of Histamine H3 receptor (Rattus norvegicus, UniProt Q9QYN8) (Q9QYN8 whole entry): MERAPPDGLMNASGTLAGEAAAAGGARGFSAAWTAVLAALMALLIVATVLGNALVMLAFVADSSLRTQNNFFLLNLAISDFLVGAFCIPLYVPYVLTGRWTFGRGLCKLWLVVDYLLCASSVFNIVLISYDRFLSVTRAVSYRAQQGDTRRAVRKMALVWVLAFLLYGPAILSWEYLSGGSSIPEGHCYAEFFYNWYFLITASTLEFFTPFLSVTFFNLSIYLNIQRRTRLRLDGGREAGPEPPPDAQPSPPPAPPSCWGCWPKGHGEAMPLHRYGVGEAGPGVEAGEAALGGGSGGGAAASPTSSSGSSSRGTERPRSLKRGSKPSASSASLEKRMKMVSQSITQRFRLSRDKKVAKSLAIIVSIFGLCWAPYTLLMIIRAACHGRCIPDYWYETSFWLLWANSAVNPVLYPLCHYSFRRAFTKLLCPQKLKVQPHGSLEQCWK
Chain of Histamine H2 receptor (Homo sapiens) (P25021 whole entry): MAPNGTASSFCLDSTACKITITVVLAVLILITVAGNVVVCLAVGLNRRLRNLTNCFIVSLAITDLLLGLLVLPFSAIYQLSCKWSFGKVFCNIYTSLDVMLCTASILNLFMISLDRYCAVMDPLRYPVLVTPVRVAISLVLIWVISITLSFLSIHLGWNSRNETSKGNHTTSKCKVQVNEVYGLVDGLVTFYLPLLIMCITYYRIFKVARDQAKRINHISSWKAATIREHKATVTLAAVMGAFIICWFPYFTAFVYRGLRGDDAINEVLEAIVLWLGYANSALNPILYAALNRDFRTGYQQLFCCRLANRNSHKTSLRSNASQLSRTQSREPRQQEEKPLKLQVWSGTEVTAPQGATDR
Chain of Histamine H4 receptor (Homo sapiens) (Q9H3N8 whole entry): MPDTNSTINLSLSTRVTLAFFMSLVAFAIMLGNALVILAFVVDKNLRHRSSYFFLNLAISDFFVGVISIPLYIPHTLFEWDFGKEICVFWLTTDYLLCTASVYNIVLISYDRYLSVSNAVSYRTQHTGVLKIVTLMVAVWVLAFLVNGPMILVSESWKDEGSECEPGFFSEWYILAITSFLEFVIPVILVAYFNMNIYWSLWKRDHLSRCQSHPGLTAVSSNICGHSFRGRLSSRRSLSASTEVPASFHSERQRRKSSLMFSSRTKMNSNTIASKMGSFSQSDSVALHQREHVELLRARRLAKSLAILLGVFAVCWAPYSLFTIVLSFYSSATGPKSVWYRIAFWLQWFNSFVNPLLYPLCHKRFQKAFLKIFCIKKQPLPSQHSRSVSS
Chain of Voltage-gated inwardly rectifying potassium channel KCNH2 (Q12809 whole entry): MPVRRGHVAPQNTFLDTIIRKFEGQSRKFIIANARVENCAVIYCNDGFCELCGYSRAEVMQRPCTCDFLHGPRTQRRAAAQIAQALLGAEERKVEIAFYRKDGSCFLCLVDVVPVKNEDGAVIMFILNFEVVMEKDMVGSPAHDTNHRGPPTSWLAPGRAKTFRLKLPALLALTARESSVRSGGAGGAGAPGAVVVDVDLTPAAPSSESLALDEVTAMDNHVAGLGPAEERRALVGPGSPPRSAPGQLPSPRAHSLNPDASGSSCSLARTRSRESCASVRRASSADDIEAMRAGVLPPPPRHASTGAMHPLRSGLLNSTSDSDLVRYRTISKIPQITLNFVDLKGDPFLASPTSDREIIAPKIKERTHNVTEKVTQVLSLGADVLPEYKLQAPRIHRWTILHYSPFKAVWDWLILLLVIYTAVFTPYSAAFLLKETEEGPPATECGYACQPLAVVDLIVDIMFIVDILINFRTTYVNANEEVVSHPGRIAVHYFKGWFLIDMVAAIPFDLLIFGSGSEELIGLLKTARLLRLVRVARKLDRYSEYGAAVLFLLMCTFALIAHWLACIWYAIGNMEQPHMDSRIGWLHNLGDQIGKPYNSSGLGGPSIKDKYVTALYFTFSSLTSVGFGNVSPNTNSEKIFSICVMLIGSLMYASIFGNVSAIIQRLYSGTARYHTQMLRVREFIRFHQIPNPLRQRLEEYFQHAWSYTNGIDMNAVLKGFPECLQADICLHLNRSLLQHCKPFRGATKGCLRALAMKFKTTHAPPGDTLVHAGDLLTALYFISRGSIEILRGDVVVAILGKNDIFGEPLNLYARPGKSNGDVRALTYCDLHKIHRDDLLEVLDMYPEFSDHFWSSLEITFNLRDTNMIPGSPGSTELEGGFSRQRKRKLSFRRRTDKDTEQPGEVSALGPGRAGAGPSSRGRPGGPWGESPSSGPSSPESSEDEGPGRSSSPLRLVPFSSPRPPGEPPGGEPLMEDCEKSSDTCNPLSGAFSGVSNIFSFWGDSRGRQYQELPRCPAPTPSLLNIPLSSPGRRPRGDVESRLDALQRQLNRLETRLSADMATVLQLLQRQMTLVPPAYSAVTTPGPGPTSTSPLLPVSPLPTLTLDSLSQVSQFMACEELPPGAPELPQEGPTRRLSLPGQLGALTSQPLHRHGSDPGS
Chain of Histamine H1 receptor (Homo sapiens) (P35367 whole entry): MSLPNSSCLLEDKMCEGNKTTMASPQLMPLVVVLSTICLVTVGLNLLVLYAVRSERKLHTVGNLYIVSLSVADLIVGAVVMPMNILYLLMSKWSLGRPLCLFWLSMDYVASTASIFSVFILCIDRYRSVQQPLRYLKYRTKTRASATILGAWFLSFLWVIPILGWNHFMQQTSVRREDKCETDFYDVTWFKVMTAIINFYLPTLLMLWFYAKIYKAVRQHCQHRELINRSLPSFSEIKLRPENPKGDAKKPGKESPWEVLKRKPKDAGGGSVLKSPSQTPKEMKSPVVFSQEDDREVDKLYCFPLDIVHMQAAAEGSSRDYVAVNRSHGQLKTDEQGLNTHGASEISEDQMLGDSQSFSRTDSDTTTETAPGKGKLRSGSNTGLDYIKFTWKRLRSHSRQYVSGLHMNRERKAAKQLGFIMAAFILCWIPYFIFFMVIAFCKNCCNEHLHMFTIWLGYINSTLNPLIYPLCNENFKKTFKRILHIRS

SMILES: Cc1n[nH]c(=O)cc1-c1ccc(OC2CCN(C3CCC3)CC2)cc1
- bioavailability [1]: 68%
- Activity [2]: Non-toxic
- AUC [3]: 4870 ng·h/mL
- Cmax [4]: 673 ng/mL
- Activity [5]: Non-toxic
- Time [6]: 167 min
- inhibition [7]: < 20%
- Activity [8]: Non-toxic
- half-life [9]: > 0.667 h
- fraction unbound [10]: 0.42
- half-life [11]: > 0.667 h
- Activity [12]: Non-toxic
- Ki [13]: 5 nM
- Activity [14]: Non-toxic
- inhibition [15]: < 20%
- solubility [16]: > 140 µg/mL
- Tmax [17]: 1 h
- fraction unbound [18]: 0.46
- Ki [19]: 6 nM
- Activity [20]: Non-toxic
- Activity [21]: Non-toxic
- fraction unbound [22]: 0.57
- ED50 [23]: 0.02 mg/kg
- solubility [24]: > 140 µg/mL
- Time [25]: 35.3 min
- Kp at 6 h [26]: 2.3
- Activity [27]: Active
- Activity [28]: Non-toxic
- Activity [29]: Non-toxic
- IC50 [30]: 7000 nM
- Time [31]: 45 min
- inhibition [32]: < 20%
- inhibition [33]: > 50%
- clearance [34]: 25 mL/min/kg
- Activity [35]: Non-toxic
- Activity [36]: 178%
- Activity [37]: Non-toxic
- EC50 [38]: 1.1 nM
- Time [39]: 226 min
- Activity [40]: Non-toxic
- Time [41]: 163 min
- Activity [42]: Non-toxic
- half-life [43]: > 0.667 h
- IC50 [44]: > 30000 nM
- half-life [45]: 1.5 h
- Vd [46]: 3.4 L/kg
- Papp [47]: 14.9 ×10⁻⁶ cm/s
